# Reference: ChEMBL document CHEMBL3045526, “Tailoring the structure of aminobisphosphonates to target plant P5C reductase” (J Agric Food Chem, 2008)
# pIC50: −log10 of the molar value. The source made the active and inactive calls. The rule behind the calls is not given here.
# How the values were obtained:
# Arabidopsis thaliana [1] = experiment: Growth inhibition of Arabidopsis thaliana suspension cultured cells assessed as reduction in dry weight increase measured 8 days after compound incubation; assay type: functional
# Procedure, shortened: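 Same A. thaliana Columbia suspension cultures, inoculated at 3.2–3.5 mg mL-1 dry weight. Filter-sterilized compounds (pH 6.0 with KOH) added at increasing concentrations once density reached 4.0 mg mL-1. After 8 days, when controls reached early stationary phase, cells were vacuum-filtered and oven-dried (90 °C, 48 h). Dry weight increase given as % of control; 50% growth-reduction concentration derived.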
# [2] = biological target: T1, Pyrroline-5-carboxylate reductase (Arabidopsis thaliana, UniProt P54904); experiment: Inhibition of Arabidopsis thaliana P5C assessed as reduction in NADH oxidation incubated at 35 degC up to 10 min
# T1 sequence (P54904 whole entry): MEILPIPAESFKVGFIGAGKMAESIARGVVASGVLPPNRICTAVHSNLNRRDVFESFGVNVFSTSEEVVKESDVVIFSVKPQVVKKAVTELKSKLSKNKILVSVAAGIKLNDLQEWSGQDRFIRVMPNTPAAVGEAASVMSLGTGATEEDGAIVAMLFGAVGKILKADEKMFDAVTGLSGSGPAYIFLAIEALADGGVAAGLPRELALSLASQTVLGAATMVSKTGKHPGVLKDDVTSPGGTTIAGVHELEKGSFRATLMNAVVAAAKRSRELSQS
# Procedure, shortened: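 P5C reductase partially purified from stationary-phase A. thaliana cultured cells. Forward reaction run in 100 mM Tris-HCl pH 8.0, 0.1 mM MgCl2, 2 mM DL-P5C, 0.25 mM NADH, with 0.15–0.20 nkat enzyme. A340 followed at 35 °C for up to 10 min against P5C-free blanks. Inhibitor final 5 µM–5 mM (pH 7.5–8.0), triplicate. IC50 by linear regression of % activity vs log concentration.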
# Arabidopsis thaliana [3] = experiment: Growth inhibition of Arabidopsis thaliana suspension cultured cells assessed as reduction in dry weight increase at 0.2 mM measured 8 days after compound incubation in presence of exogenously supplied 2 mM proline; assay type: functional
# Procedure, shortened: (§1)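 A. thaliana Columbia suspension cells (MS medium, 0.3% sucrose, 2,4-D and BAP 0.5 mg L-1 each; 24 °C, 100 rpm, dim light). Flasks inoculated at 3.2–3.5 mg mL-1 dry weight. Inhibitor (pH 6.0) plus filter-sterilized amino acids added together at 4.0 mg mL-1. Dry weight increase after 8 days (oven, 90 °C, 48 h) given as % of untreated control. Four replicates.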
# Arabidopsis thaliana [4] = experiment: Growth inhibition of Arabidopsis thaliana suspension cultured cells assessed as reduction in dry weight increase at 0.2 mM measured 8 days after compound incubation in presence of exogenously supplied 10 mM glutamine; assay type: functional; procedure, shortened: as §1
# Arabidopsis thaliana [5] = experiment: Growth inhibition of Arabidopsis thaliana suspension cultured cells assessed as reduction in dry weight increase at 0.2 mM measured 8 days after compound incubation in presence of exogenously supplied 10 mM glutamine and 2 mM proline; assay type: functional; procedure, shortened: as §1
SMILES,growth inhibition (GI) (Arabidopsis thaliana [1]),pIC50 [2],also measured
"O=P(O)(O)C(Nc1c(Cl)cccc1Cl)P(=O)(O)O [2,6-DICHLOROPHENYLAMINOMETHYLENEBISPHOSPHONIC ACID]",Active,–,–
O=P(O)(O)C(N1CCCCCC1)P(=O)(O)O [N-(HEXAMETHYLENEIMINO)METHYLENEBISPHOSPHONIC ACID],–,1.13,–
"O=P(O)(O)C(Nc1cc(Cl)cc(Cl)c1)P(=O)(O)O [(3,5-DICHLOROPHENYLAMINO)METHYLENEDIPHOSPHONIC ACID]",–,–,GI50 (Arabidopsis thaliana [1]; 192 h): 240 µM; growth inhibition (GI) (Arabidopsis thaliana [3]): Active; growth inhibition (GI) (Arabidopsis thaliana [4]): Active; growth inhibition (GI) (Arabidopsis thaliana [5]): inactive
"Cc1cc(C)cc(NC(P(=O)(O)O)P(=O)(O)O)c1 [3,5-DIMETHYLPHENYLAMINOMETHYLENEBISPHOSPHONIC ACID]",–,2.97,–
O=P(O)(O)C(N1CCCCCCC1)P(=O)(O)O [N-(HEPTAMETHYLENEIMINO)METHYLENEBISPHOSPHONIC ACID],–,0.27,–
"O=P(O)(O)C(Nc1cccc(Cl)c1Cl)P(=O)(O)O [2,3-DICHLOROPHENYLAMINOMETHYLENEBISPHOSPHONIC ACID]",Active,–,–
